The record followed here is ChEMBL document CHEMBL1149833, “Lignans from Kadsura angustifolia” (J Nat Prod, 2008).

The nature of series [1]: Cytotoxicity against human C8166 cells by MTT assay. Format: cell-based. Put shortly: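 MTT viability assay on C8166 cells, reported as CC50. It was run in parallel with the HIV-1 cytopathic-effect assay, with AZT as positive control.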
Background: Tetrazolium assays rely on reduction of a dye to a coloured formazan, in cell work by metabolically active cells.

The test system of series [2] is Human immunodeficiency virus 1. Put plainly: Antiviral activity against HIV1 in human C8166 cells assessed as prevention of virus-induced cytopathic effect. Format: functional, organism-based. To be noted: Human immunodeficiency virus 1, C8166. Put shortly: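 HIV-1 infection of C8166 cells, with protection measured as inhibition of virus-induced cytopathic effects and reported as EC50. Cytotoxicity in the same cells was determined in parallel. AZT served as positive control.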
(Protection from cytopathic effect is a common read-out in antiviral testing.)

Series [3] is described as follows: Selectivity index, Ratio of CC50 for human C8166 cells to EC50 for HIV1.

One may read the CC50 as the concentration at which the toxic effect on the cells reaches its halfway point. A word on the EC50: it is the concentration needed to bring the measured effect to its halfway point. For the molecule `C=CCc1cc(OC)c2c(c1)[C@H](CO)[C@@H](c1ccc(O)c(OC)c1)O2`, in series [1], it took 38.1 µM to reach half-maximal cytotoxicity (CC50). Also, the EC50 in series [2] amounted to 13.1 µM.

The molecule `COc1cc2c(c(O)c1OC)-c1c(cc3c(c1OC)OCO3)[C@@H](O)[C@H](C)[C@H](C)C2` [BINANKADSURIN A] came in with a CC50 in series [1] of 227 µM. Besides, in series [2], the EC50 is 3.86 µM.

Molecule `COc1cc2c(c(O)c1OC)-c1c(cc(O)c(OC)c1OC)[C@@H](O)[C@H](C)[C@H](C)C2` [DEANGELOYLSCHISANTHERIN F] had a 50% cytotoxic concentration (CC50) in series [1] of 281 µM. Also, in series [2], the concentration giving a half-maximal response (EC50) stood at 199 µM.

For `COc1c2c(cc3c1-c1c(cc4c(c1OC)OCO4)[C@@H]1O[C@H]3[C@H](C)[C@@H]1C)OCO2` [EPOXIDESCHISANDRIN C], the CC50 in series [1] worked out at 220 µM. Also, the EC50 in series [2] worked out at 9.35 µM.

In series [1], `COc1c2c(cc3c1-c1c(cc4c(c1OC)OCO4)[C@@H](O)[C@@H](C)[C@@H](C)C3)OCO2` [GOMISIN R] returned a CC50 of 221 µM. Also, the EC50 in series [2] was found to be 54.6 µM.

In series [1], `COc1cc2c(c(O)c1OC)-c1c(cc(OC)c(OC)c1OC)[C@@H](OC(C)=O)[C@H](C)[C@H](C)[C@@H]2O` [KADANGUSTIN A] had a CC50 greater than 200 µM. Moreover, the concentration giving a half-maximal response (EC50) in series [2] was greater than 200 µM.

Consider `COc1c2c(cc3c1-c1c(cc4c(c1OC)OCO4)[C@@H](OC(C)=O)[C@H](C)[C@H](C)[C@@H]3O)OCO2` [KADANGUSTIN B], for which the CC50 in series [1] is greater than 200 µM. Further, the EC50 in series [2] amounted to 150 µM.

Regarding `COc1cc2c(c(O)c1OC)-c1c(cc(OC)c(OC)c1OC)[C@@H](OC(C)=O)[C@H](C)[C@](C)(O)[C@@H]2OC(=O)/C=C/c1ccccc1` [KADANGUSTIN C], in series [1], the CC50 came out at 190 µM. For the same molecule, the EC50 in series [2] amounted to 38.3 µM.

In turn, `COc1cc2c(c(O)c1OC)-c1c(cc(OC)c(OC)c1OC)[C@@H](OC(C)=O)[C@H](C)[C@H](C)[C@@H]2OC(=O)/C=C/c1ccccc1` [KADANGUSTIN D] gave a cytotoxic concentration (CC50) in series [1] of 97.5 µM. The EC50 in series [2] came out at 25.4 µM.

`COc1cc2c(c(O)c1OC)-c1c(cc(OC)c(OC)c1OC)[C@@H](OC(C)=O)[C@H](C)[C@H](C)[C@@H]2OC(=O)c1ccccc1` [KADANGUSTIN E] came in with a CC50 in series [1] of 138 µM. Further, the EC50 in series [2] is 60.8 µM.

For `C/C=C(/C)C(=O)O[C@@H]1c2cc(OC)c(OC)c(O)c2-c2c(cc(OC)c(OC)c2OC)[C@@H](OC(C)=O)[C@H](C)[C@@H]1C` [KADANGUSTIN F], the CC50 in series [1] came out at 160 µM. In addition, the EC50 in series [2] was found to be 72.6 µM.

Turning to `C/C=C(\C)C(=O)O[C@@H]1c2cc(OC)c(OC)c(O)c2-c2c(cc(OC)c(OC)c2OC)[C@@H](OC(C)=O)[C@H](C)[C@@H]1C` [KADANGUSTIN G], in series [1], the CC50 turned out to be 72.2 µM. Moreover, in series [2], the EC50 stood at 25.7 µM.

In turn, `COc1ccc(CC(C)C(C)C(O)c2cc(O)c(OC)c(OC)c2)cc1OC` (centres undefined) [KADANGUSTIN H] showed a CC50 in series [1] of 30.7 µM. The EC50 in series [2] turned out to be 27 µM.

Turning to `COc1cc(C(O)C(C)C(C)Cc2cc(OC)c3c(c2)OCO3)cc(O)c1OC` (centres undefined) [KADANGUSTIN I], the midpoint of cytotoxicity in series [1], the CC50, lay at 35.1 µM. Further, in series [2], the EC50 was determined as 21.5 µM.

The molecule `COc1ccc(C(c2ccc(OC)c(OC)c2)C(C)C(C)CO)cc1OC` (centres undefined) [KADANGUSTIN J] displayed a CC50 in series [1] of 247 µM. Besides, the EC50 in series [2] is 44.7 µM.

Regarding `COc1cc2c(c(OC)c1OC)-c1c(cc3c(c1OC)OCO3)[C@H]1O[C@@H]2[C@@H](C)[C@H]1C` [KADSULIGNAN L], it took 361 µM to reach half-maximal cytotoxicity in series [1] (CC50). Also, the EC50 in series [2] was 26.2 µM.

Take `COc1cc2c(c(OC)c1OC)-c1c(cc(OC)c(OC)c1OC)[C@@H]1O[C@H]2[C@H](C)[C@@H]1C` [KADSULIGNAN N]: the 50% cytotoxic concentration (CC50) in series [1] was determined as 382 µM. For the same molecule, in series [2], the concentration for a half-maximal effect (EC50) is 43.6 µM.

In series [1], `C/C=C(/C)C(=O)O[C@@H]1c2cc(OC)c(OC)c(OC)c2-c2c(cc3c(c2OC)OCO3)[C@@H](OC(C)=O)[C@H](C)[C@]1(C)O` [KADSURARIN] displayed a CC50 greater than 200 µM. Besides, the EC50 in series [2] amounted to 168 µM.

As to `COc1cc(C[C@@H](C)[C@@H](C)Cc2ccc(O)c(OC)c2)ccc1O` [MESODIHYDROGUAIARETIC ACID], the midpoint of cytotoxicity in series [1], the CC50, lay at 49.1 µM. Further, in series [2], the EC50 was determined as 15.6 µM.

As to `COc1ccc([C@H]2Oc3c(OC)cc(C=O)cc3[C@@H]2C)cc1O` [PERSEAL F], the CC50 in series [1] was 270 µM. For the same molecule, in series [2], the EC50 was determined as 40.9 µM.

The molecule `C/C=C(/C)C(=O)Oc1c(OC)c(OC)cc2c1-c1c(cc(O)c(OC)c1OC)[C@@H](O)[C@H](C)[C@H](C)C2` [SCHISANTHERIN F] had a CC50 in series [1] greater than 200 µM. The EC50 in series [2] was 95.2 µM.

Molecule `C/C=C(/C)C(=O)O[C@@H]1c2cc3c(c(OC)c2-c2c(cc4c(c2OC)OCO4)[C@@H](O)[C@H](C)[C@@H]1C)OCO3` [SCHISANTHERIN L] showed a CC50 in series [1] greater than 200 µM. Moreover, the concentration giving a half-maximal response (EC50) in series [2] is 138 µM.

`COc1c2c(cc3c1-c1c(cc4c(c1OC)OCO4)[C@@H](O)[C@@H](C)[C@@H](C)[C@@H]3O)OCO2` [SCHISANTHERIN P]: in series [1], the CC50 was greater than 200 µM. Moreover, the EC50 in series [2] was found to be 156 µM.

In series [1], `COc1c2c(cc3c1-c1c(cc4c(c1OC)OCO4)[C@@H](O)[C@H](C)[C@H](C)C3=O)OCO2` [SCHISANTHERIN Q] returned a CC50 of 212 µM. Moreover, in series [2], the EC50 came out at 45.9 µM. For the same molecule, the Ratio in series [3] came to 4.61.
